TAAR1 agonist: agonists of human TAAR1 | Q96RJ0 | CHO RD-HGA16 TAAR1, Fluo-8 calcium fluorescence; vehicle wells 0%, saturating PEA agonist 100% | activation, % at 3 µM | 0.99% of 360,000 active;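 active = activation above the mean activation of all test compounds in the run plus 3 SD, cut at about 38% in these data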
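System: CHO RD-HGA16 cells carrying human TAAR1 plus Gα16; Incubation: 17-24 h seeding, 75 min 37 °C dye, 30 min RT; Measured by: Fluo-8 fluorescence, 5 s baseline then 140 s kinetic read; Control set: DMSO and PEA EC100; Replication: single well for each compound.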
M4 PAM: positive allosteric modulators of human muscarinic M4 receptor | 0.4% of 360,000 active | activation, % at 3 µM | CHO-K1 hM4/Gqi5, Fluo-8 calcium fluorescence, ACh EC20; 0% = ACh EC20, 100% = maximal ACh | P08173;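 active = activation above its plate's cutoff, the mean activation of sample wells plus 3 SD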
Target sequence (P08173 whole entry, looked up): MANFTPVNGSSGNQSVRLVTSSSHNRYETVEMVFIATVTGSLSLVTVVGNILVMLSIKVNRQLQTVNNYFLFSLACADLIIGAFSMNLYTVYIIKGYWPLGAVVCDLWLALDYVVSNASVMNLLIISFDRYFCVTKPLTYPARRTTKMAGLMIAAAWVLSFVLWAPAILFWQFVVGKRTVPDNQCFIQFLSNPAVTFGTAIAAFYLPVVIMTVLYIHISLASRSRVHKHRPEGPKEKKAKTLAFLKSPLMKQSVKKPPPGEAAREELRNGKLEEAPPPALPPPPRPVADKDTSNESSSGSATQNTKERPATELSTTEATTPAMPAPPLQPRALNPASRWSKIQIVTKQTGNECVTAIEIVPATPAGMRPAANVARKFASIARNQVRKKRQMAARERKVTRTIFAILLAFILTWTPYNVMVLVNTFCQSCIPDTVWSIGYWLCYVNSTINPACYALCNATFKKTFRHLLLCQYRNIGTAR
M4 antag: blocks acetylcholine activation of human M4 receptor; inhibition, % at 3 µM; CHO-hM4 cells, ACh EC80, Fluo-8 calcium fluorescence; AID 624125; 0.73% of 360,000 active; P08173;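 active = inhibition above its plate's cutoff, the mean inhibition of sample wells plus 3 SD, cut at about 27% in these data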;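 note: 0% = acetylcholine EC80 with DMSO and 100% = DMSO without agonist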
TAAR1 antag: human TAAR1 antagonism; CHO RD-HGA16 TAAR1, Fluo-8 calcium fluorescence, antagonist; inhibition, % at 3 µM; 1.5% of 360,000 active;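 active = inhibition above a per-plate cutoff, the mean inhibition of test compounds on that plate plus 3 SD, cut at about 49% in these data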;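 note: 0% = DMSO plus EC80 beta-PEA response and 100% = DMSO alone without agonist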
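System: CHO RD-HGA16 cells bearing hTAAR1. Reagent: EC80 β-phenethylamine stimulus. Schedule: seeding 17-24 h prior, 75-min 37 °C, 30-min RT dye loading. Signal: Fluo-8 intracellular calcium dye fluorescence, real-time kinetic reads. Read-out: % inhibition from peak post-agonist over basal fluorescence ratio. Benchmarks: vehicle wells and EC80 agonist wells. Replicates: n of 1.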
CHRM4 agonist: CHRM4 agonism in calcium assay. P08173. CHO-K1 hM4/Gqi5, Fluo-8 calcium fluorescence; vehicle 0%, full acetylcholine response 100%. activation, % at 3 µM. 0.14% of 360,000 active. AID 624127;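 active = activation above the run mean over all test wells plus 3 SD, cut at about 32% in these data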;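 note: peak over basal fluorescence ratio per well then scaled between controls; 0% = DMSO wells and 100% = acetylcholine at EC100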
TAAR1 ag conf: confirmation of human TAAR1 agonists; shares compounds with TAAR1 agonist; CHO RD-HGA16 TAAR1, Fluo-8 calcium fluorescence; scaled: DMSO 0%, maximal phenethylamine 100%; activation, % at 3 µM; 82% of 2,400 active;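 active = activation above a cutoff set at the run's mean compound activation plus 3 SD, cut at about 39% in these data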
Ga16 ag counter: nonselective agonist in parental cells, TAAR1 agonist counter-screen; shares compounds with TAAR1 agonist; CHO-Ga16 parental, Fluo-8 calcium fluorescence; normalized to maximal ATP response, DMSO zero; activation, % at 3 µM; 50% of 2,400 active; AID 651787;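 active = activation above the run cutoff, the mean activation over all tested wells plus 3 SD, cut at about 12% in these data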;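 note: 0% = DMSO wells and 100% = maximal ATP response on the peak over basal ratio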
TAAR1 desensitize: human TAAR1 agonist that also desensitizes the receptor. shares compounds with TAAR1 agonist. CHO RD-HGA16 hTAAR1, Fluo-8 calcium, beta-PEA response inhibition. inhibition, % at 3 µM. 46% of 2,400 active. AID 651951;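 active = inhibition above the run cutoff, the mean inhibition of all test compounds plus 3 SD, cut at about 49% in these data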;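 note: beta-PEA stimulus applied at its EC80; loss of beta-PEA calcium signal after compound pretreatment read as receptor desensitization; 0% = DMSO with beta-PEA at EC80 and 100% = DMSO alone without agonist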
Ga16 antag count: nonselective Ga16 antagonist in TAAR1 agonist counter-screen. shares compounds with TAAR1 agonist. CHO-Ga16 ATP-induced calcium, Fluo-8 fluorescence. inhibition, % at 3 µM. 39% of 2,400 active. AID 651952;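 active = inhibition above the plate's mean compound inhibition plus 3 SD, computed per plate, cut at about 22% in these data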;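 note: 0% = EC80 ATP with DMSO and 100% = DMSO wells without ATP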
Starred values were filed as active, the others as inactive; . = not tested or not shown. This is a sample that favours compounds with a hit; in the whole collection about 3% have one here.

SMILES	TAAR1 agonist	M4 PAM	M4 antag	TAAR1 antag	CHRM4 agonist	TAAR1 ag conf	Ga16 ag counter	TAAR1 desensitize	Ga16 antag count
COC(=O)C1=C(C)N(Cc2cccc(C(F)(F)F)c2)C(=NCc2ccc(OC)cc2)NC1c1cccc(C(F)(F)F)c1 (stereo unspecified)	27.1	.	.	23.2	.	.	.	.	.
Cn1cc([C@]2(O)C(=O)Nc3ccccc32)c2ccccc21	-0.5	4.5	4.8	7.8	3.0	.	.	.	.
Cc1cc2nc3c(=O)n(C4CCCCC4)c(=O)[nH]c3nc2cc1N	56.8*	4.3	0.8	11.8	11.0	28.3	63.7*	27.0	39.3*
CC1CCCC/C1=N\NC(=S)NCCc1ccccc1 (stereo unspecified)	56.5*	-4.0	6.3	-17.2	-0.8	44.6*	-0.1	4.4	0.7
Cc1ccccc1NC(=O)CC1SC(=NC2CCCCC2)NC1=O (stereo unspecified)	3.2	3.5	-0.9	-18.9	1.0	.	.	.	.
COc1ccc(NC(=O)C(=O)NCC(c2ccco2)N2CCc3ccccc3C2)cc1OC (stereo unspecified)	56.0*	0.3	0.2	-10.3	0.6	47.9*	2.4	15.9	11.6
CC(C)(C)NC(=O)C(C1CC1)n1c(=O)c(-c2ccccc2)nc2ccccc21 (stereo unspecified)	2.5	6.3	-5.1	-13.7	-2.1	.	.	.	.
O=C(Nc1ccc(Cl)cc1)Nc1ccc(N2CCOCC2)cc1	66.1*	-11.6	8.2	79.3*	6.2	48.5*	12.9*	49.3*	21.9*
S=c1nc(NCCc2ccccc2Cl)c2ccccc2[nH]1	51.6*	-5.1	-4.3	45.4	11.4	33.4	11.2	20.1	22.3*
Cc1cc(NC(=O)c2cccc([N+](=O)[O-])c2)no1	2.8	11.8	-2.6	-44.5	0.4	.	.	.	.
Cc1noc(NS(=O)(=O)c2ccc(NC(=O)/C=C/c3ccc(C(C)C)cc3)cc2)c1C	-0.9	5.4	-2.6	-6.9	-0.4	.	.	.	.
COc1ccc2[nH]c(=O)c(CN(CCc3ccccc3)Cc3nnnn3CC3CCCO3)cc2c1 (stereo unspecified)	84.5*	-7.5	-3.1	72.4*	12.9	87.9*	7.7	81.3*	24.9*
C=CC[C@@H](CC(=O)N(CCO)Cc1ccccc1)C(=O)NC[C@H](OC(=O)[C@@H](CC=C)CC(=O)OC(C)(C)C)c1ccccc1	62.8*	-8.4	0.0	71.1*	13.9	68.5*	21.4*	62.5*	29.8*
CCOC(=O)C1CCC(CNCc2ccc(Cl)cc2)CC1 (stereo unspecified)	70.5*	-14.0	41.9*	20.5	2.5	0.6	4.3	-0.3	-6.0
CC(C)(C)OC(=O)N[C@@H]1C=CC(=O)C1	4.7	.	.	-10.9	.	.	.	.	.
O=S1(=O)CC(N2CC=CC2)CN1C1CCCCC1 (stereo unspecified)	1.3	9.6	1.2	1.0	1.5	.	.	.	.
COc1ccccc1N1CCN(C(=O)c2cccc3c(=O)c(C)c(-c4ccccc4)oc23)CC1	70.0*	-13.1	-12.9	60.2*	15.5	68.7*	37.1*	48.0	33.0*
COc1ccc2cc(C(c3nnnn3CCc3ccccc3)N3CCCC(C)C3)c(=O)[nH]c2c1 (stereo unspecified)	53.9*	6.7	-21.0	30.4	4.1	58.5*	2.8	18.0	14.0
COc1ccc(-c2cc(-c3nnc(COC(=O)c4ccc(O)cc4)o3)c3ccccc3n2)cc1OC	15.7	-7.3	17.8	48.4	21.4	.	.	.	.
COc1ccc2cc(CN(CCc3ccccc3)Cc3nnnn3CC3CCCO3)c(=O)[nH]c2c1 (stereo unspecified)	92.3*	-2.8	7.5	56.9*	4.2	77.6*	4.9	75.1*	17.1

Source: PubChem
